Data as given in ChEMBL document CHEMBL4340510, “Design, synthesis, and biological evaluation of truncated deguelin derivatives as Hsp90 inhibitors” (Eur J Med Chem, 2019).

Key:
[1] = test system: NCI-H1299; assay: Antiproliferative activity against human NCI-H1299 cells assessed as inhibition of cell growth at 0.1 uM after 72 hrs by MTT assay relative to control; format: functional; conditions: NCI-H1299, 72 h, read-out: GI
Method in brief: (§1)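 Cells in RPMI 1640 are seeded at 4,000 cells/well and held 24 h at 37 °C, 5% CO2. Medium is replaced with compound-containing medium (DMSO ≤0.25%) for 72 h at 37 °C. MTT read-out by absorbance at 570 nm. Quadruplicate wells, repeated three times; values are means of three independent experiments.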

[2] = test system: NCI-H1299; assay: Antiproliferative activity against human NCI-H1299 cells assessed as inhibition of cell growth at 1 uM after 72 hrs by MTT assay relative to control; format: functional; conditions: NCI-H1299, 72 h, read-out: GI; method in brief: as §1
[3] = test system: NCI-H1299; assay: Antiproliferative activity against human NCI-H1299 cells assessed as inhibition of cell growth at 10 uM after 72 hrs by MTT assay relative to control; format: functional; conditions: NCI-H1299, 72 h, read-out: GI; method in brief: as §1
[4] = test system: A549; assay: Antiproliferative activity against human A549 cells after 72 hrs by MTT assay; format: functional, cell-based; conditions: A549, 72 h; method in brief: as §1
[5] = test system: NCI-H1299; assay: Antiproliferative activity against human NCI-H1299 cells after 72 hrs by MTT assay; format: functional, cell-based; conditions: NCI-H1299, 72 h; method in brief: as §1
[6] = test system: MCF7; assay: Antiproliferative activity against human MCF7 cells after 72 hrs by MTT assay; format: functional, cell-based; conditions: MCF7, 72 h; method in brief: as §1
[7] = biological target: Heat shock protein HSP 90-alpha (Homo sapiens, UniProt P07900); assay: Inhibition of FITC-geldanamycin binding to recombinant human full-length C-terminal His-tagged HSP90alpha […] (1 to 732 residues) expressed in Escherichia coli after 1 hr by fluorescence polarization assay

Row | SMILES | inhibition of growth at 0.1 µM [1] [%] | inhibition of growth at 1 µM [2] [%] | inhibition of growth at 10 µM [3] [%] | IC50 [4] [µM] | IC50 [5] [µM] | IC50 [6] [µM] | IC50 [7] [µM]
1 | COc1ccc(CC(=O)c2ccc3c(c2OC)C=CC(C)(C)O3)cc1 | 3.6 | 7.3 | 10.6 |  |  |  | 
2 | COc1ccc(CC(=O)c2ccc3c(c2O)C=CC(C)(C)O3)cc1 | 6.1 | 7.1 | 16.1 |  |  |  | 
3 | COc1ccc(C(Cc2ccccc2)C(=O)c2ccc3c(c2OCc2ccccc2)C=CC(C)(C)O3)cc1OC (stereo not drawn) | 2.1 | 2.5 | 9.9 |  |  |  | 
4 | COc1cc(CC(=O)c2ccc3c(c2O)C=CC(C)(C)O3)cc(OC)c1OC | 9.7 | 19.7 | 49 | 13.1 | 12 | 11.2 | 0.43
5 | COc1cc(CC(=O)c2ccc3c(c2OC)CCC(C)(C)O3)cc(OC)c1OC | 11 | 30.6 | 67.5 | 5.33 | 5.72 | 5.22 | 0.28
6 | COc1c(C(=O)Cc2ccccc2)ccc2c1C=CC(C)(C)O2 | 5.6 | 9.3 | 11.3 |  |  |  | 
7 | COc1ccc(CC(=O)c2ccc3c(c2OC)C=CC(C)(C)O3)cc1OC | 5.1 | 10.7 | 47.3 | 6 | 11.8 | 6.88 | 0.09
8 | COc1ccc(CC(=O)c2ccc3c(c2OC(C)=O)C=CC(C)(C)O3)cc1OC | 4.1 | 6.2 | 19.5 |  |  |  | 
9 | COc1ccc(CCC(=O)c2ccc3c(c2O)C=CC(C)(C)O3)cc1OC | 3.6 | 8.5 | 30.1 |  |  |  | 
10 | COc1c(C(=O)C(C)c2ccccc2)ccc2c1C=CC(C)(C)O2 (stereo not drawn) | 4.5 | 6.5 | 15.5 |  |  |  | 
11 | CC1(C)C=Cc2c(ccc(C(=O)Cc3ccc(Cl)c(Cl)c3)c2O)O1 | 8.3 | 9.1 | 11.5 |  |  |  | 
12 | COc1ccc(/C=C/C(=O)c2ccc3c(c2O)C=CC(C)(C)O3)cc1OC | 5.3 | 6.4 | 10.7 |  |  |  | 
13 | COc1cc(CC(=O)c2ccc3c(c2OC)C=CC(C)(C)O3)cc(OC)c1 | 7.1 | 10.2 | 40.1 |  |  |  | 
14 | COc1ccc(OC)c(CC(=O)c2ccc3c(c2OC)C=CC(C)(C)O3)c1 | 4.7 | 10.4 | 38.2 |  |  |  | 
15 | COc1cc2c(cc1OC)[C@@H]1C(=O)c3ccc4c(c3O[C@@H]1CO2)C=CC(C)(C)O4 [DEGUELIN] | 9.9 | 28.5 | 65.3 | 6.05 | 5.67 | 8.17 | 1.63
16 | COc1ccc(C(C)C(=O)c2ccc3c(c2OC)C=CC(C)(C)O3)cc1 (stereo not drawn) | 7.1 | 10.8 | 13.3 |  |  |  | 
17 | COc1ccc(CC(=O)c2ccc3c(c2O)C=CC(C)(C)O3)cc1OC | 4.8 | 8.2 | 45.3 |  |  |  | 
18 | CC(C)c1cc(C(=O)N2Cc3ccc(CN4CCN(C)CC4)cc3C2)c(O)cc1O [ONALESPIB] | 94.8 | 96.8 | 95.7 | 0.44 | 0.37 | 0.29 | 0.02
19 | COc1cc(/C=C/C(=O)c2ccc3c(c2O)C=CC(C)(C)O3)cc(OC)c1OC | 3.8 | 8.7 | 12.3 |  |  |  | 
20 | COc1ccc(CC(=O)c2ccc3c(c2OC)CCC(C)(C)O3)cc1OC | 7.2 | 12.4 | 49.3 | 7.2 | 12.6 | 7.86 | 0.15
21 | COc1cc(CC(=O)c2ccc3c(c2OC)C=CC(C)(C)O3)cc(OC)c1OC | 9.6 | 27.4 | 58.3 | 6.15 | 7.2 | 5.08 | 0.63
22 | CC1(C)C=Cc2c(ccc(C(=O)Cc3ccccc3)c2O)O1 | 3.9 | 7.8 | 15.1 |  |  |  | 
23 | COc1c(C(=O)Cc2ccc3c(c2)OCCO3)ccc2c1C=CC(C)(C)O2 | 3.5 | 6.5 | 28.1 |  |  |  | 
24 | COc1ccc(CC(O)c2ccc3c(c2OC)C=CC(C)(C)O3)cc1OC (stereo not drawn) | 6.5 | 10.8 | 19.8 |  |  |  | 
25 | COc1ccc(/C=C/c2ccc3c(c2OC)C=CC(C)(C)O3)cc1OC | 5.2 | 8.6 | 14.4 |  |  |  | 
